The nature of experiment [1]: growth delay of efflux-deficient P. aeruginosa under iron chelation, dose response, PAK mexAB-OprM pump mutant, OD600, dry powder, set 2 (AID 624104). To be noted: P. aeruginosa PAK mexAB-oprM, EDDHA, OD600 growth, 28 h; at 100 µM (top of the series). The essentials:
(§1)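 Material: Diluted overnight bacterial culture | Compound dosing: Pin-transferred compound series, final 100 µM down to 15 nM | Times: 28 h at 30 °C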

Experiment [2] concerns P. aeruginosa PAK mexAB-oprM, EDDHA, OD600 growth, 28 h. Described as above. Put shortly: as §1

Data on 22 molecules can be found in PubChem BioAssay AID624104 (Broad Institute, 2012).

Each structure is given as a SMILES string. Active and inactive are the calls of the source.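 Rule for the calls: active = fitted curve reaches a 35% growth drop -35 below twice the top tested dose; inactive = activity in the wrong direction, or the rest.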

Turning to `COCCOCCC(C#N)c1ccc(Cl)cc1` (configuration not stated), in experiment [1], the activity change, negative = growth inhibition was -10% (inactive).

`COCCOCCC(C#N)c1ccc(F)cc1` (configuration not stated): the AC35 in experiment [2] was 5.24 µM.

Take `N#Cc1cccc(C(C#N)c2ccc(F)cc2)n1` (configuration not stated): the AC35 in experiment [2] was 8.88 µM.

`CCCCC(C#N)c1ccc(F)cn1` (configuration not stated): the AC35 in experiment [2] was 18.7 µM.

`N#CC(c1ccc(F)cc1)c1cccc(Cl)n1` (configuration not stated): in experiment [2], the AC35 is 2.09 µM.

Turning to `N#CC(c1cccc(Cl)n1)c1ccc(Cl)cc1F` (configuration not stated), in experiment [2], the AC35 is 1.52 µM.

`N#CC1c2ccc(Cl)cc2CCc2cccnc21` (configuration not stated): the AC35 in experiment [2] was 32.8 µM.

With `CCCCC(C#N)c1ccc(F)cc1` (configuration not stated), the AC35 in experiment [2] was 33.5 µM.

Turning to `N#CC(c1ccc(Cl)cc1)c1cccc(Cl)n1` (configuration not stated), in experiment [2], the AC35 is 1.97 µM.

On to `CN(C)CCCC(C#N)c1ccc(F)cc1` (configuration not stated), for which, in experiment [2], the AC35 was 6.4 µM.

In the case of `N#CC(c1ccc(Cl)cc1)c1cccc(C(F)(F)F)n1` (configuration not stated), the AC35 in experiment [2] was 1.45 µM.

For the molecule `COCCC(C#N)c1ccc(Cl)cc1` (configuration not stated), the AC35 in experiment [2] was 40.2 µM.

Turning to `CN(C)CCCC(C#N)c1ccc(Cl)cc1` (configuration not stated), in experiment [1], the activity change, negative = growth inhibition was -0.114% (inactive).

As for `N#CC(c1cccc(C(F)(F)F)n1)c1ccc(Cl)cc1F` (configuration not stated), in experiment [2], the AC35 is 2.45 µM.

For `N#CC(c1ccc(C(F)(F)F)c(Cl)n1)c1ccccc1OC(F)(F)F` (configuration not stated), the activity change, negative = growth inhibition in experiment [1] was -25.9% (inactive).

For `N#CC(c1ccc(Cl)cc1)c1ncccc1Cl` (configuration not stated), the AC35 in experiment [2] was 0.923 µM.

As to `N#CC(c1ccc(F)cc1)c1cccc(C(F)(F)F)n1` (configuration not stated), the AC35 in experiment [2] is 0.839 µM.

In the case of `CCCCC(c1ccc(Cl)cc1)c1nn[nH]n1` (configuration not stated), in experiment [2], the AC35 is 25.2 µM.

Take `COCCC(C#N)c1ccc(F)cc1` (configuration not stated): the AC35 in experiment [2] was 28.3 µM.

In the case of `Clc1ccc(C(c2cccc(Cl)n2)c2nn[nH]n2)cc1` (configuration not stated), in experiment [1], the activity change, negative = growth inhibition is 11.2% (inactive).

Take `CCCCC(C#N)c1ccc(Cl)cn1` (configuration not stated): in experiment [2], the AC35 was 42.3 µM.

For the molecule `N#CC(c1ccc(Cl)cc1)c1ccccn1` (configuration not stated), the AC35 in experiment [2] was 5.72 µM.
